# From article PMC12152739 (Chemical Science, 2025)
# Where two headings read alike, the source gives them in different places.
# Legend:
# [1] = molecular target: T1, IMP-1 (Serratia marcescens, UniProt P52699); settings: CAZ hydrolysis by IMP-1; cited from earlier work
# [2] = molecular target: T2, VIM-2 (Escherichia coli, UniProt Q5U7L7); assay: Steady-state hydrolysis kinetics and UV difference spectra with purified VIM-2; settings: for hydrolysis monitored by UV difference spectroscopy: VIM-2, 200 : 1 S : E ratio, 220 nm to 300 nm
# [3] = molecular target: T1, IMP-1; assay: Steady-state hydrolysis kinetics and UV difference spectra with purified IMP-1; format: biochemical; settings: for hydrolysis monitored by UV difference spectroscopy: IMP-1, 200 : 1 S : E ratio, 220 nm to 300 nm
# [4] = molecular target: T3, NDM-1 (Klebsiella pneumoniae, UniProt C7C422); assay: Steady-state hydrolysis kinetics and UV difference spectra with purified NDM-1; format: biochemical; settings: for hydrolysis monitored by UV difference spectroscopy: NDM-1, 200 : 1 S : E ratio, 220 nm to 300 nm; for K M: substrate hydrolysis by NDM-1, 30 °C, 10 mM HEPES, 200 mM NaCl pH 7.5, 20 μM ZnSO4
# [5] = molecular target: T2, VIM-2; settings: CAZ hydrolysis by VIM-2, cited from earlier work
# [6] = molecular target: T4, NDM-5 (Klebsiella pneumoniae, UniProt C7C422, M154L/V88L); settings: CAZ hydrolysis by NDM-5; cited from earlier work
# [7] = test system: E. coli DH10B cells harboring the pMBLe blaNDM-1 plasmid; assay: Broth microdilution MIC in ID-CAMHB, E. coli producing NDM-1; format: cell-based
# Outline: (§1)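 Broth microdilution per CLSI in iron-depleted cation-adjusted Mueller–Hinton broth. DH10B carries the MBL gene on pMBLe with its native signal peptide under an IPTG-inducible promoter; inoculum in broth with 0–200 μM IPTG, final 5 × 10^5 CFU mL−1. Incubation 37 °C, 18 h; mode of three independent experiments. Enzyme levels by anti-strep-tag II immunoblot of drug-free growth wells, DnaK loading control.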
# [8] = molecular target: T1, IMP-1; assay: Inhibition of nitrocefin hydrolysis by IMP-1; format: biochemical; settings: 2 nM IMP-1, 5 min preincubation at 30 °C, 50 μM nitrocefin
# Outline: (§2)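 Recombinant MBL lacking its signal peptide, made in E. coli BL21(DE3) as His-tagged protein, Ni-affinity purified and TEV-cleaved (>95% pure). 2 nM enzyme preincubated 5 min at 30 °C with varied test compound, or its NDM-1 hydrolysis product, or none. Buffer: 10 mM HEPES, 200 mM NaCl pH 7.5, 20 μM ZnSO4. Nitrocefin 50 μM final; initial rates at 495 nm over 300 s. IC50 curves fitted; triplicate.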
# [9] = test system: E. coli DH10B cells harboring the pMBLe blaIMP-1 plasmid; assay: Broth microdilution MIC in ID-CAMHB, E. coli producing IMP-1; format: cell-based; settings: Escherichia coli, higher levels of IMP-1 (IPTG-induced)
# Outline: as §1
# [10] = test system: E. coli (blaNDM-5); settings: clinical E. coli before ten-fold increase in blaNDM-5 copy number; cited from earlier work
# [11] = molecular target: T2, VIM-2; assay: Inhibition of nitrocefin hydrolysis by VIM-2; format: biochemical; settings: 2 nM VIM-2, 5 min preincubation at 30 °C, 50 μM nitrocefin
# Outline: as §2
# [12] = molecular target: T3, NDM-1; assay: Inhibition of nitrocefin hydrolysis by NDM-1; format: biochemical; settings: 2 nM NDM-1, 5 min preincubation at 30 °C, 50 μM nitrocefin
# Outline: as §2
# [13] = molecular target: T4, NDM-5; assay: Steady-state hydrolysis kinetics with purified NDM-5; format: biochemical; settings: FDC hydrolysis by NDM-5, 30 °C, pH 7.5
# Outline: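 Purified enzyme in 10 mM HEPES, 200 mM NaCl pH 7.5 with 20 μM ZnSO4, at 30 °C. Initial velocities of substrate hydrolysis followed at 259 nm, Δε259 = −9430 M−1 cm−1, 0.1 cm path cuvette. kcat and KM derived from these initial-rate measurements.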
smiles,measurement,setting,value
"CC(C)(O/N=C(\C(=O)N[C@@H]1C(=O)N2C(C(=O)[O-])=C(C[n+]3ccccc3)CS[C@H]12)c1csc(N)n1)C(=O)O [CAZ, ceftazidime]",K M,[1],44 ± 3 µM
same,k cat,[1],8 ± 1 s⁻¹
same,k cat /K M,[1],180000 M⁻¹ s⁻¹
same,hydrolysis monitored by UV difference spectroscopy,[2],can turnover
same,hydrolysis monitored by UV difference spectroscopy,[3],can turnover
same,hydrolysis monitored by UV difference spectroscopy,[4],can turnover
same,K M,[4],45 ± 12 µM
same,k cat /K M,[5],50000 M⁻¹ s⁻¹
same,K M,[5]; standard deviations <10%,72 µM
same,k cat,[5]; standard deviations <10%,3.6 s⁻¹
same,K M,[6],86 ± 11 µM
same,k cat,[6],15 s⁻¹
same,k cat /K M,[6],180000 M⁻¹ s⁻¹
"CC(C)(O/N=C(\C(=O)N[C@@H]1C(=O)N2C(C(=O)[O-])=C(C[N+]3(CCNC(=O)c4ccc(O)c(O)c4Cl)CCCC3)CS[C@H]12)c1csc(N)n1)C(=O)O [FDC, cefiderocol]",increase in MIC values,"[7]; E. coli laboratory strain, NDM-1 overproduction vs basal level",16 fold
same,MIC,"[7]; Escherichia coli, ID-CAMHB, higher levels of NDM-1 (IPTG-induced)",0.5 µg/mL
same,inhibition of nitrocefin hydrolysis activity,[8],inhibited
same,MIC,[9],0.06 µg/mL
same,K M,"[2]; FDC hydrolysis by VIM-2, 30 °C, pH 7.5",250 ± 80 µM
same,hydrolysis monitored by UV difference spectroscopy,[2],negligible activity
same,K M,"[3]; FDC hydrolysis by IMP-1, 30 °C, pH 7.5",300 ± 120 µM
same,hydrolysis monitored by UV difference spectroscopy,[3],negligible activity
same,MIC,[10],2 µg/mL
same,inhibition of nitrocefin hydrolysis activity,[11],inhibited
same,hydrolysis monitored by UV difference spectroscopy,[4],efficiently hydrolyzes
same,K M,[4],443 ± 59 µM
same,inhibition of nitrocefin hydrolysis activity,[12],largely unperturbed
same,K M,[13],405 ± 40 µM
same,k cat,[13],75 ± 3 s⁻¹
